Data published in ChEMBL document CHEMBL1800068 (J Med Chem, 2011).
Calls of active or inactive are those of the source. The rule behind the calls is not given here.

Columns and labels:
[1] = target: T1, Retinol-binding protein 4 (Homo sapiens, UniProt P02753); experiment: Binding affinity to His-tagged recombinant human sRBP expressed in Escherichia coli BL21(DE3) assessed as disruption of sRBP-TTR protein interaction at 1 to 100 uM after 1 hr by SDS-PAGE and silver staining method
Procedure, shortened: (§1)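 Compound was 100 μM, or 1, 10, 20, 50 and 100 μM for dose–response. Control was 10 μM ROH with no compound. Released free sRBP in the flow-through was analysed by SDS-PAGE; each run done at least three times.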

[2] = target: T1, Retinol-binding protein 4; experiment: Binding affinity to His-tagged recombinant human sRBP expressed in Escherichia coli BL21(DE3) assessed as disruption of sRBP-TTR protein interaction after 1 hr by SDS-PAGE and silver staining method; procedure, shortened: as §1
[3] = target: T1, Retinol-binding protein 4; experiment: Antagonist activity at His-tagged recombinant human sRBP […] assessed as disruption of ROH-sRBP-TTR protein interaction after 2 hr by TR-FRET assay; format: functional
Procedure, shortened: (§2)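 Apo His-sRBP (P. pastoris-expressed), 5 nM, with 100 nM biotinylated native TTR, 100 nM streptavidin-APC and 1 nM europium anti-His antibody. Inhibitor held at 10 μM while ROH was titrated, in 20 mM Tris-HCl pH 7.4, 150 mM NaCl, 1 mM EDTA, 0.01% BSA, 0.02% Tween 20.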

[4] = target: T1, Retinol-binding protein 4; experiment: Antagonist activity at His-tagged recombinant human sRBP […] assessed as disruption of ROH-sRBP-TTR protein interaction after 2 hr by TR-FRET assay relative to control; format: functional; procedure, shortened: as §2
[5] = target: T1, Retinol-binding protein 4; experiment: Binding affinity to His-tagged recombinant human sRBP expressed in Pichia pastoris assessed as apparent dissociation constant after 5 mins by fluorescence spectrophotometric analysis; details: read-out: Kd(app)
[6] = target: T1, Retinol-binding protein 4; experiment: Binding affinity to immobilized His-tagged recombinant human sRBP assessed as inhibition of sRBP and detergent treated HEK293 membrane interaction at 10 uM after 1 hr by surface plasmon resonance assay
[7] = target: T1, Retinol-binding protein 4; experiment: Antagonist activity at His-tagged recombinant human sRBP expressed in Escherichia coli BL21(DE3) assessed as disruption of sRBP-TTR protein interaction after 2 hr by surface plasmon resonance assay; format: functional
Procedure, shortened: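 SPR run at 25 °C on a Ni-NTA chip in HBS with 50 μM EDTA at 10 μL/min. Nickel activation, 5 min capture of 200 nM His-sRBP, 1 min compound pulse, then 5 min injection of 1 μM native untagged TTR preincubated with compound at 10 μM. Reference-surface corrected; regenerated with 0.3 mM EDTA; repeated three to five times.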

[8] = target: T1, Retinol-binding protein 4; experiment: Binding affinity to His-tagged recombinant human sRBP expressed in Escherichia coli BL21(DE3) assessed as disruption of sRBP-TTR protein interaction at 100 uM after 1 hr by SDS-PAGE and silver staining method relative to 10 uM ROH; procedure, shortened: as §1

Compound	Activity [1]	Activity [2]	other results
COCCC(=O)Nc1ccc(O)cc1	inactive		
O=C(Cc1ccccc1)Nc1ccc(O)cc1	inactive		
COc1ccc(CC(=O)Nc2ccc(O)cc2)cc1	inactive		
CC(C)c1ccc(CCC(=O)Nc2ccc(O)cc2)cc1	inactive		
CC(C)=CC(=O)Nc1ccc(O)cc1	inactive		
CC(C)CCCC(=O)Nc1ccc(O)cc1	inactive		
COCCOCC(=O)Nc1ccc(O)cc1	inactive		
CC(C)(C)C(=O)Nc1ccc(O)cc1	inactive		
CC1=C(/C=C/C(C)=C/C=C/C(C)=C/C(=O)N2CCCC3CCCCC32)C(C)(C)CCC1 (stereo not drawn)		Active	
COc1ccc(CCC(=O)Nc2ccc(O)cc2)cc1	inactive		
C=CC(=O)Nc1ccc(O)cc1	inactive		
CC1=C(/C=C/C(C)=C/C=C/C(C)=C/C(=O)N2CCC(F)CC2)C(C)(C)CCC1		Active	
O=C(CCCCc1ccccc1)Nc1ccc(O)cc1	inactive		
O=C(CCCc1ccccc1)Nc1ccc(O)cc1	inactive		
COc1ccc(CCCC(=O)Nc2ccc(O)cc2)cc1	inactive		
CC(C)CCC(=O)Nc1ccc(O)cc1	inactive		
CC1=C(/C=C/C(C)=C/C=C/C(C)=C/C(=O)N2CCC3CCCCC3C2)C(C)(C)CCC1 (stereo not drawn)		Active	
CC1=C(/C=C/C(C)=C/C=C/C(C)=C/C(=O)N2CCC(F)(F)CC2)C(C)(C)CCC1		Active	
CC(C)(C)CC(=O)Nc1ccc(O)cc1	inactive		
CCCCC(=O)Nc1ccc(O)cc1	inactive		
CC(C)CC(=O)Nc1ccc(O)cc1	inactive		
O=C(CCCCCc1ccccc1)Nc1ccc(O)cc1	inactive		
CC(C)=CCC/C(C)=C/C(=O)Nc1ccc(O)cc1	inactive		
CC(C)c1ccc(CCCC(=O)Nc2ccc(O)cc2)cc1	inactive		
CC1=C(/C=C/C(C)=C/C=C/C(C)=C/C(=O)Nc2ccc(O)cc2)C(C)(C)CCC1			fold change (FC) [8]: 3; Activity [7]: Active; Activity [6]: inactive
O=C(CCc1ccccc1)Nc1ccc(O)cc1	inactive		
CC1=C(/C=C/C(C)=C/C=C/C(C)=C/C(=O)N2CCCOCC2)C(C)(C)CCC1		Active	
CC1=C(/C=C/C(C)=C/C=C/C(C)=C/C(=O)N2CCCCCC2)C(C)(C)CCC1		Active	
CC(CCCC(C)CC(=O)Nc1ccc(O)cc1)CCC1C(C)CCCC1(C)C (stereo not drawn)		Active	

More lines, main results first:

Activity [1]	Activity [2]	Compound	other results
	Active	COc1cc(NC(=O)/C=C(C)/C=C/C=C(C)/C=C/C2=C(C)CCCC2(C)C)cc(OC)c1OC	
	Active	CC1=C(/C=C/C(C)=C/C=C/C(C)=C/C(=O)N2CCCCC2)C(C)(C)CCC1	
	Active	CC1=C(/C=C/C(C)=C/C=C/C(C)=C/C(=O)N2CCN(c3ccc(C)cc3)CC2)C(C)(C)CCC1	
	Active	CCOC(=O)CNC(=O)/C=C(C)/C=C/C=C(C)/C=C/C1=C(C)CCCC1(C)C	
	Active	CC1=C(/C=C/C(C)=C/C=C/C(C)=C/C(=O)NCc2ccccc2)C(C)(C)CCC1	
	Active	CC1=C(/C=C/C(C)=C/C=C/C(C)=C/C(=O)N2CCC(CCO)CC2)C(C)(C)CCC1	
	Active	CC1=C(/C=C/C(C)=C/C=C/C(C)=C/C(=O)NCCO)C(C)(C)CCC1	EC50 [3]: 145 nM; Ratio EC50 [4]: 2; Kd [5]: 214 nM; Activity [6]: Active
	Active	CC1=C(/C=C/C(C)=C/C=C/C(C)=C/C(=O)NCCCOc2ccccc2)C(C)(C)CCC1	
	Active	CC1=C(/C=C/C(C)=C/C=C/C(C)=C/C(=O)Nc2ccc3c(c2)OCO3)C(C)(C)CCC1	
	Active	CC1=C(/C=C/C(C)=C/C=C/C(C)=C/C(=O)NCC(O)CO)C(C)(C)CCC1 (stereo not drawn)	EC50 [3]: 171 nM; Ratio EC50 [4]: 2; Kd [5]: 178 nM; Activity [6]: Active
	Active	CCOc1ccc(NC(=O)/C=C(C)/C=C/C=C(C)/C=C/C2=C(C)CCCC2(C)C)cc1	
	Active	CC1=C(/C=C/C(C)=C/C=C/C(C)=C/C(=O)NCc2ccc(Oc3ccccc3)cc2)C(C)(C)CCC1	
	Active	CC1=C(/C=C/C(C)=C/C=C/C(C)=C/C(=O)N2CCC(O)(c3ccccc3)CC2)C(C)(C)CCC1	
	Active	CC1=C(/C=C/C(C)=C/C=C/C(C)=C/C(=O)NCCC(C)(C)C)C(C)(C)CCC1	
	Active	COc1ccccc1CNC(=O)/C=C(C)/C=C/C=C(C)/C=C/C1=C(C)CCCC1(C)C	
	Active	CC1=C(/C=C/C(C)=C/C=C/C(C)=C/C(=O)Nc2ccc(OCC(=O)O)cc2)C(C)(C)CCC1	
	Active	CC1=C(/C=C/C(C)=C/C=C/C(C)=C/C(=O)N2CCC(Cc3ccccc3)CC2)C(C)(C)CCC1	
	Active	COc1cccc(CNC(=O)/C=C(C)/C=C/C=C(C)/C=C/C2=C(C)CCCC2(C)C)c1	
	Active	COc1ccc(NC(=O)/C=C(C)/C=C/C=C(C)/C=C/C2=C(C)CCCC2(C)C)cc1	
	Active	CC1=C(/C=C/C(C)=C/C=C/C(C)=C/C(=O)NCc2ccc(Cl)cc2)C(C)(C)CCC1	

Activity [1]	Activity [2]	Compound	other results
	Active	COc1cccc(NC(=O)/C=C(C)/C=C/C=C(C)/C=C/C2=C(C)CCCC2(C)C)c1	
	Dose-dependent effect	CC1=C(/C=C/C(C)=C/C=C/C(C)=C/C(=O)Nc2ccc(N(C)C)cc2)C(C)(C)CCC1	EC50 [3]: 954 nM; Ratio EC50 [4]: 15; Kd [5]: 98 nM; Activity [6]: Active
	Active	CC1=C(/C=C/C(C)=C/C=C/C(C)=C/C(=O)NCc2cccnc2)C(C)(C)CCC1	
	Active	CC1=C(/C=C/C(C)=C/C=C/C(C)=C/C(=O)NC2CCCCC2)C(C)(C)CCC1	
	Active	CC1=C(/C=C/C(C)=C/C=C/C(C)=C/C(=O)NC2CC2)C(C)(C)CCC1	
	Active	CC1=C(/C=C/C(C)=C/C=C/C(C)=C/C(=O)NCc2ccc(F)cc2)C(C)(C)CCC1	
	Active	COC(=O)COc1ccc(NC(=O)/C=C(C)/C=C/C=C(C)/C=C/C2=C(C)CCCC2(C)C)cc1	EC50 [3]: 1260 nM; Ratio EC50 [4]: 15; Activity [7]: inactive; Kd [5]: 131 nM; Activity [6]: Active
	Active	CC1=C(/C=C/C(C)=C/C=C/C(C)=C/C(=O)NCc2ccccn2)C(C)(C)CCC1	
	Active	CC1=C(/C=C/C(C)=C/C=C/C(C)=C/C(=O)Nc2ccc(OCC(=O)N(C)C)cc2)C(C)(C)CCC1	
	Active	CC1=C(/C=C/C(C)=C/C=C/C(C)=C/C(=O)NCC2CC2)C(C)(C)CCC1	
	Active	CC1=C(/C=C/C(C)=C/C=C/C(C)=C/C(=O)NCc2ccc3c(c2)OCO3)C(C)(C)CCC1	
	Active	CC1=C(/C=C/C(C)=C/C=C/C(C)=C/C(=O)N2CCS(=O)(=O)CC2)C(C)(C)CCC1	
	Active	CC1=C(/C=C/C(C)=C/C=C/C(C)=C/C(=O)N2CCC(O)CC2)C(C)(C)CCC1	
	Active	CC1=C(/C=C/C(C)=C/C=C/C(C)=C/C(=O)Nc2ccc(OCC(=O)N3CCCCC3)cc2)C(C)(C)CCC1	
	Active	CC1=C(/C=C/C(C)=C/C=C/C(C)=C/C(=O)Nc2ccccc2)C(C)(C)CCC1	
	Active	CC1=C(/C=C/C(C)=C/C=C/C(C)=C/C(=O)N2CCOCC2)C(C)(C)CCC1	EC50 [3]: 154 nM; Ratio EC50 [4]: 2; Kd [5]: 227 nM; Activity [6]: Active
	Active	CC1=C(/C=C/C(C)=C/C=C/C(C)=C\C(=O)Nc2ccc(O)cc2)C(C)(C)CCC1	Activity [6]: Active
	Active	COCCOc1ccc(NC(=O)/C=C(C)/C=C/C=C(C)/C=C/C2=C(C)CCCC2(C)C)cc1	
	Active	CC1=C(/C=C/C(C)=C/C=C/C(C)=C/C(=O)Nc2ccc(OCC(=O)NCCO)cc2)C(C)(C)CCC1	
	Active	COc1ccc(CNC(=O)/C=C(C)/C=C/C=C(C)/C=C/C2=C(C)CCCC2(C)C)cc1	
